Assay results from ChEMBL document CHEMBL1142145, “Posaconazole prophylaxis in experimental systemic zygomycosis” (2007).
In brackets after ≈: the same amount, converted by molar mass. Activity calls are given as the source filed them. No cut-off for these calls is given here.

How the values were obtained:
Rhizopus arrhizus [1] = assay: Reduction of number of infection foci in Rhizopus oryzae 4570 infected neutropenic CD1 mouse kidney at 1 mg/kg/day, ip; assay type: functional, organism-based
In short: (§1)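 On day 3 brains and kidneys were formalin-fixed and stained with Grocott-Gomori methenamine silver. At least two blinded observers counted hyphal foci and measured their size over 20 consecutive fields (15.7 mm2/section). Data are means ± SEM, 5 mice/group, ANOVA with Bonferroni.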

Mus musculus [2] = assay: Increase in survival of neutropenic CD1 mouse infected with 0.1 mega Rhizopus oryzae 4745 at 1 mg/kg/day, ip; assay type: functional, organism-based
In short: (§2)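 Male CD1 mice (25 g) made neutropenic with cyclophosphamide 200 mg/kg i.p. on […], +1 and +4 relative to infection. […] Inocula per mouse: R. oryzae 4570, 5 x 10^6; A. corymbifera, 5 x 10^5; R. oryzae 4745, 2 x 10^6 or 1 x 10^5. Deaths were recorded daily to day 10, with 13–18 mice/group and log-rank comparison.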

Mus musculus [3] = assay: Increase in survival of neutropenic CD1 mouse infected with 2 mega Rhizopus oryzae 4745 at 1 mg/kg/day, ip; assay type: functional, organism-based; in short: as §2
Lichtheimia corymbifera [4] = assay: Percentage of infected spleen in neutropenic CD1 mouse infected with Absidia corymbifera 4535 at 1 mg/kg/day, ip; assay type: functional; conditions: route intraperitoneal
In short: (§3)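 They were infected i.v. with R. oryzae 4570 (5 x 10^6 spores) or A. corymbifera (5 x 10^5 spores). On day 3 brain, lungs, spleen and kidneys were homogenized in 2 ml saline and plated whole on SDA (detection limit 1 CFU/organ). Value is % culture-positive organs; 8 mice/group.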

Lichtheimia corymbifera [5] = assay: Percentage of infected kidney in neutropenic CD1 mouse infected with Absidia corymbifera 4535 at 1 mg/kg/day, ip; assay type: functional; conditions: route intraperitoneal; in short: as §3
Lichtheimia corymbifera [6] = assay: Percentage of infected lung in neutropenic CD1 mouse infected with Absidia corymbifera 4535 at 1 mg/kg/day, ip; assay type: functional; conditions: route intraperitoneal; in short: as §3
Rhizopus arrhizus [7] = assay: Antimicrobial activity against Rhizopus oryzae 4745; assay type: functional
In short: (§4)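 CLSI M38-A broth microdilution. Isolates were grown on Sabouraud dextrose agar for 5 days at 35°C, and conidia were harvested in 0.85% saline. The final inoculum was about 10^4 CFU/ml, set by hemocytometer. Drug range 0.015–8.0 µg/ml; plates incubated at 35°C for 21–26 h. MIC was the lowest concentration with no discernible growth. Each strain was tested in quintuplicate.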

Mus musculus [8] = assay: Increase in survival of Absidia corymbifera 4535 infected neutropenic CD1 mouse at 1 mg/kg/day, ip; assay type: functional, organism-based; in short: as §2
Lichtheimia corymbifera [9] = assay: Reduction of number of infection foci in Absidia corymbifera 4535 infected neutropenic CD1 mouse kidney at 1 mg/kg/day, ip; assay type: functional, organism-based; in short: as §1
Lichtheimia corymbifera [10] = assay: Reduction of infection foci size in Absidia corymbifera 4535 infected neutropenic CD1 mouse kidney at 1 mg/kg/day, ip; assay type: functional, organism-based; in short: as §1
Mus musculus [11] = assay: Increase in survival of Rhizopus oryzae 4570 infected neutropenic CD1 mouse at 1 mg/kg/day, ip; assay type: functional, organism-based; in short: as §2
Rhizopus arrhizus [12] = assay: Reduction of infection foci size in Rhizopus oryzae 4570 infected neutropenic CD1 mouse kidney at 1 mg/kg/day, ip; assay type: functional, organism-based; in short: as §1
Lichtheimia corymbifera [13] = assay: Antimicrobial activity against Absidia corymbifera 4535; assay type: functional; in short: as §4
Rhizopus arrhizus [14] = assay: Antimicrobial activity against Rhizopus oryzae 4570; assay type: functional; in short: as §4
Lichtheimia corymbifera [15] = assay: Reduction of number of infection foci in Absidia corymbifera 4535 infected neutropenic CD1 mouse kidney at 30 mg/kg/day, po; assay type: functional, organism-based
In short: (§5)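 Neutropenic CD1 mice were given oral prophylaxis for 3 days, then i.v. challenge with R. oryzae 4570 (5 x 10^6 spores) or A. corymbifera (5 x 10^5). On day 3, brain and kidney were formalin-fixed, paraffin-embedded and stained with Grocott-Gomori methenamine silver. Number and size of hyphal foci were scored blind by at least two observers in 20 consecutive fields (15.7 mm2 per section). Values are mean ± SEM from 5 mice per group; ANOVA with Bonferroni correction.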

Mus musculus [16] = assay: Increase in survival of Absidia corymbifera 4535 infected neutropenic CD1 mouse at 20 mg/kg/day, po; assay type: functional, organism-based
In short: (§6)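 Male CD1 mice (25 g) were made neutropenic with i.p. cyclophosphamide, 200 mg/kg, on days […] and +4 postinfection. Oral gavage dosing (200 µl) was given daily for 3 days, the last dose 2 h before i.v. challenge; controls received PEG 200. Challenge per mouse: R. oryzae 4570, 5 x 10^6 spores; A. corymbifera, 5 x 10^5; R. oryzae 4745, 1 x 10^5. Deaths were recorded daily to day 10, moribund mice counted dead next day. 13–18 mice per group; log rank test.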

Lichtheimia corymbifera [17] = assay: Reduction of infection foci size in Absidia corymbifera 4535 infected neutropenic CD1 mouse brain at 30 mg/kg/day, po; assay type: functional, organism-based; in short: as §5
Lichtheimia corymbifera [18] = assay: Percentage of infected lung in neutropenic CD1 mouse infected with Absidia corymbifera 4535 at 30 mg/kg/day, po; assay type: functional
In short: (§7)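 Neutropenic CD1 mice received three daily oral prophylactic doses, the last 2 h before i.v. challenge: R. oryzae 4570 at 5 x 10^6 or A. corymbifera at 5 x 10^5 spores/mouse. On day 3 mice were killed. Brain, lungs, spleen and kidneys were homogenized in 2 ml saline and plated whole on SDA; detection limit 1 CFU/organ. Read-out was percent culture-positive organs, eight mice per group.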

Rhizopus arrhizus [19] = assay: Reduction of infection foci size in Rhizopus oryzae 4570 infected neutropenic CD1 mouse kidney at 30 mg/kg/day, po; assay type: functional, organism-based; in short: as §5
Mus musculus [20] = assay: Increase in survival of Absidia corymbifera 4535 infected neutropenic CD1 mouse at 80 mg/kg/day, po; assay type: functional, organism-based; in short: as §6
Lichtheimia corymbifera [21] = assay: Reduction of number of infection foci in Absidia corymbifera 4535 infected neutropenic CD1 mouse brain at 30 mg/kg/day, po; assay type: functional, organism-based; in short: as §5
Mus musculus [22] = assay: Increase in survival of neutropenic CD1 mouse infected with 0.1 mega Rhizopus oryzae 4745 at 50 mg/kg/day, po; assay type: functional, organism-based; in short: as §6
Lichtheimia corymbifera [23] = assay: Percentage of infected brain in neutropenic CD1 mouse infected with Absidia corymbifera 4535 at 30 mg/kg/day, po; assay type: functional; in short: as §7
Rhizopus arrhizus [24] = assay: Percentage of infected brain in neutropenic CD1 mouse infected with Rhizopus oryzae 4570 at 30 mg/kg/day, po; assay type: functional; in short: as §7
Lichtheimia corymbifera [25] = assay: Percentage of infected spleen in neutropenic CD1 mouse infected with Absidia corymbifera 4535 at 30 mg/kg/day, po; assay type: functional; in short: as §7
Rhizopus arrhizus [26] = assay: Reduction of infection foci size in Rhizopus oryzae 4570 infected neutropenic CD1 mouse brain at 30 mg/kg/day, po; assay type: functional, organism-based; in short: as §5
Rhizopus arrhizus [27] = assay: Percentage of infected spleen in neutropenic CD1 mouse infected with Rhizopus oryzae 4570 at 30 mg/kg/day, po; assay type: functional; in short: as §7
Rhizopus arrhizus [28] = assay: Percentage of infected lung in neutropenic CD1 mouse infected with Rhizopus oryzae 4570 at 30 mg/kg/day, po; assay type: functional; in short: as §7
Mus musculus [29] = assay: Increase in survival of Rhizopus oryzae 4570 infected neutropenic CD1 mouse at 20 mg/kg/day, po; assay type: functional, organism-based; in short: as §6
Lichtheimia corymbifera [30] = assay: Reduction of infection foci size in Absidia corymbifera 4535 infected neutropenic CD1 mouse kidney at 30 mg/kg/day, po; assay type: functional, organism-based; in short: as §5
Rhizopus arrhizus [31] = assay: Percentage of infected kidney in neutropenic CD1 mouse infected with Rhizopus oryzae 4570 at 30 mg/kg/day, po; assay type: functional; in short: as §7
Lichtheimia corymbifera [32] = assay: Percentage of infected kidney in neutropenic CD1 mouse infected with Absidia corymbifera 4535 at 30 mg/kg/day, po; assay type: functional; in short: as §7
Rhizopus arrhizus [33] = assay: Reduction of number of infection foci in Rhizopus oryzae 4570 infected neutropenic CD1 mouse kidney at 30 mg/kg/day, po; assay type: functional, organism-based; in short: as §5
Rhizopus arrhizus [34] = assay: Reduction of number of infection foci in Rhizopus oryzae 4570 infected neutropenic CD1 mouse brain at 30 mg/kg/day, po; assay type: functional, organism-based; in short: as §5
Mus musculus [35] = assay: Increase in survival of Rhizopus oryzae 4570 infected neutropenic CD1 mouse at 80 mg/kg/day, po; assay type: functional, organism-based; in short: as §6

In the case of C[C@@H]1[C@H](O)[C@@H](C)/C=C/C=C/C=C/C=C/C=C/C=C/C=C/[C@H](O[C@@H]2O[C@H](C)[C@@H](O)[C@H](N)[C@@H]2O)C[C@@H]2O[C@](O)(C[C@@H](O)C[C@@H](O)[C@H](O)CC[C@@H](O)C[C@@H](O)CC(=O)O[C@H]1C)C[C@H](O)[C@H]2C(=O)O [AMPHOTERICIN B], the Activity (Rhizopus arrhizus [1]) is reported as “Active”, the Activity (Mus musculus [2]) is reported as “Active” and the Activity (Mus musculus [3]) is reported as “Active”. It also gave an Activity (Lichtheimia corymbifera [4]) of 100%, an Activity (Lichtheimia corymbifera [5]) of 62.5% and an Activity (Lichtheimia corymbifera [6]) of 25%. The MIC (Rhizopus arrhizus [7]) was 0.5 µg/mL (≈ 0.541 µM), the Activity (Mus musculus [8]) was “Active” and the Activity (Lichtheimia corymbifera [9]) was “Active”. For the same compound, the Activity (Lichtheimia corymbifera [10]) was “Active”, the Activity (Mus musculus [11]) was “Active” and the Activity (Rhizopus arrhizus [12]) was “Active”. It also gave an MIC (Lichtheimia corymbifera [13]) of 1 µg/mL (≈ 1.08 µM) and an MIC (Rhizopus arrhizus [14]) of 2 µg/mL (≈ 2.16 µM).
In the case of CC[C@@H]([C@H](C)O)n1ncn(-c2ccc(N3CCN(c4ccc(OC[C@@H]5CO[C@@](Cn6cncn6)(c6ccc(F)cc6F)C5)cc4)CC3)cc2)c1=O [POSACONAZOLE], the Activity (Lichtheimia corymbifera [15]) is reported as “Active”, the Activity (Mus musculus [16]) is reported as “Active” and the Activity (Lichtheimia corymbifera [17]) is reported as “Active”. For the same compound, the Activity (Lichtheimia corymbifera [18]) was 12.5%, the Activity (Rhizopus arrhizus [19]) was “Active” and the Activity (Mus musculus [20]) was “Active”. For the same compound, the Activity (Lichtheimia corymbifera [21]) was “Active”, the Activity (Mus musculus [22]) was “Active” and the Activity (Lichtheimia corymbifera [23]) was 62.5%. For the same compound, the Activity (Rhizopus arrhizus [24]) was 100%, the Activity (Lichtheimia corymbifera [25]) was 100% and the Activity (Rhizopus arrhizus [26]) was “inactive”. For the same compound, the Activity (Rhizopus arrhizus [27]) was 100%, the Activity (Rhizopus arrhizus [28]) was 100% and the MIC (Rhizopus arrhizus [7]) was 1 µg/mL (≈ 1.43 µM). The Activity (Mus musculus [29]) was “inactive”, the Activity (Lichtheimia corymbifera [30]) was “Active” and the Activity (Rhizopus arrhizus [31]) was 100%. The Activity (Lichtheimia corymbifera [32]) was 75%, the Activity (Rhizopus arrhizus [33]) was “Active” and the Activity (Rhizopus arrhizus [34]) was “inactive”. For the same compound, the MIC (Lichtheimia corymbifera [13]) was 0.25 µg/mL (≈ 0.357 µM), the Activity (Mus musculus [35]) was “inactive” and the MIC (Rhizopus arrhizus [14]) was 1 µg/mL (≈ 1.43 µM).
